In the library only some 1.8% were active in any assay of this set; here they are far more common.
ABHD4 inh = ABHD4 inhibitors, primary screen, biochemical, fluorescence polarization, mouse; purified mABHD4, FP-Rh probe fluorescence polarization; inhibition, % at 8.92 µM; 0.54% of 370,000 active; (Lyso)-N-acylphosphatidylethanolamine lipase (Mus musculus), Q8VD66;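 active = inhibition exceeding the mean over every tested compound plus 3 SD, cut at about 30% in these data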;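 note: 0% = plate median of compound wells and 100% = S159A mutant with DMSO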
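assay system = mABHD4 protein | compound dosing = single nominal dose of 8.92 µM, 0.89% DMSO final | read-out basis = percent inhibition of probe binding, normalized to plate controls | schedule = Enzyme–compound pre-incubation 45 min, then probe 60 min, both 25 °C | detection = fluorescence polarization, excitation 525 nm, emission 598 nm, BODIPY TMR filters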
SIAE primary = human SIAE inhibitors, primary screen, biochemical, fluorescence polarization, FP-Rh probe, 1536-well HTS. Sialate O-acetylesterase (Homo sapiens), Q9HAT2. SIAE FP-Rh probe binding. inhibition, % at 9.66 µM. 0.69% of 370,000 active;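 active = inhibition above a cutoff: mean of compounds within the control limits plus 3 SD of those, cut at about 17% in these data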;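 note: 0% = plate median of compound wells and 100% = probe without SIAE protein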
Target sequence (Q9HAT2 whole entry, looked up): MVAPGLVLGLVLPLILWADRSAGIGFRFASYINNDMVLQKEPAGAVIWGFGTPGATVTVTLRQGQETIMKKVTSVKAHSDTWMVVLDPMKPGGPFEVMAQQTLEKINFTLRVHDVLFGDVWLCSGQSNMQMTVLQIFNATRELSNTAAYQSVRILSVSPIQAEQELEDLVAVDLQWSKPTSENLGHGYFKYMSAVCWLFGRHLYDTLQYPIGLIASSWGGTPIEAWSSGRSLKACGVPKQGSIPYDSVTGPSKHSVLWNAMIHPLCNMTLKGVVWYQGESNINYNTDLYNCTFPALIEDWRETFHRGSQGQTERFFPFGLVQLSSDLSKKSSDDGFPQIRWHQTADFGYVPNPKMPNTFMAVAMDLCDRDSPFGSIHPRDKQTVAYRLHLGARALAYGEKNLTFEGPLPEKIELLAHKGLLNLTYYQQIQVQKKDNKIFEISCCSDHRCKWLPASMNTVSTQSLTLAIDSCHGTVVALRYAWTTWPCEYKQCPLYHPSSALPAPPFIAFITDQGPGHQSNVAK
Fam108B counter = mouse Fam108B serine hydrolase inhibitors, primary screen, counter-screen for RBBP9 inhibitor project, biochemical, fluorescence polarization. recombinant Fam108B, FP-Rh probe fluorescence polarization. inhibition, % at 9.51 µM. 0.33% of 300,000 active;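 active = inhibition above the screen mean inhibition plus 3 SD, computed separately per campaign, cut at about 18% in these data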;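 note: inhibitors lower polarization as less probe binds the enzyme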
TCR CD3 inh = inhibitors of human TCR-CD3 interaction, primary screen, biochemical, fluorescence, TAMRA-labeled TCR probe; T-cell receptor (TCR); 0.37% of 360,000 active; inhibition, % at 9.4 µM; AID 651800, 2012; in the data active = inhibition above about 19%;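 note: recombinant mutant TCR 2C K166C tagged with TAMRA read by polarization; 0% = receptor in buffer alone and 100% = receptor with positive control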
HTRA1 inh = HTRA1 serine protease inhibitors, primary screen, biochemical, fluorescence polarization, HTS; recombinant HTRA1, FP-rhodamine activity-based probe; inhibition, % at 5.96 µM; 0.5% of 340,000 active; AID 504803, 2011; in the data active = inhibition above about 36%;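 note: 0% = enzyme with DMSO and 100% = wells lacking enzyme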
PME-1 inh = PME-1 inhibitors via competitive probe labeling, primary screen, biochemical, fluorescence polarization, FP-Rh probe, HTS | recombinant PME-1 | inhibition, % at 5.9 µM | 0.53% of 320,000 active;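 active = inhibition above the campaign mean of all compounds plus 3 SD, cut at about 26% in these data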;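 note: competitive labeling of PME-1 active site by serine hydrolase directed probe; 0% = PME-1 with DMSO and 100% = wells lacking PME-1 enzyme; inhibitors block probe labeling so polarization falls and inhibition rises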
Fam108b confirm = mouse Fam108b serine hydrolase inhibitors, confirmation, counter-screen for RBBP9 inhibitor project, biochemical, fluorescence polarization, triplicate | shares compounds with Fam108B counter | recombinant Fam108b, FP-Rh probe fluorescence polarization | inhibition, % at 9.51 µM | 44% of 930 active | AID 1978, 2009;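 active = inhibition above a limit from the primary screen, the mean over all compounds plus 3 SD, cut at about 19% in these data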;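 note: 0% = median of active Fam108b wells and 100% = catalytically dead S170A mutant; inhibitors free the probe so polarization falls as inhibition rises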
Fam108b ABPP HTS = inhibition of mouse Fam108b by HTS hits, late-stage follow-up, biochemical, gel-based ABPP, soluble recombinant form | fluorophosphonate probe | 44% of 260 active | inhibition, % at 20 µM | shares compounds with Fam108B counter; in the data active = inhibition above about 40%
* = called active by the depositor; x = not tested or not shown.

SMILES | ABHD4 inh | SIAE primary | Fam108B counter | TCR CD3 inh | HTRA1 inh | PME-1 inh | Fam108b confirm | others
C[C@@H]1C(=O)N2N=Cc3cc4ccccc4cc3[C@H]2N2N=Cc3cc4ccccc4cc3[C@@H]12 | -0.4 | 7.0 | x | x | x | x | x
Cc1cc(C(=O)N/N=C/c2cc(N=Nc3ccccc3)ccc2O)n[nH]1 | x | x | 20.2* | x | 28.0 | 6.7 | 11.1
COc1ccc2[nH]c3c(c2c1)CCN[C@]31C(=O)N(C)c2ccc(Br)cc21 | 6.7 | 0.3 | x | x | x | x | x
CC(=O)c1ccc2c(c1)C1C=CCC1C(c1ccncc1)N2 (configuration not stated) | 20.7 | 7.7 | 13.6 | -0.3 | 14.7 | -6.7 | x
O=C(N/N=C/c1ccc(O)cc1)c1cccc(N/N=C/c2ccc(O)cc2)c1 | 8.2 | 11.8 | 55.6* | 1.8 | 16.8 | 30.8* | 47.6*
O=C1NC(=S)/C(=C\c2ccc(-c3ccccc3Cl)o2)S1 | 25.9 | 3.6 | 28.8* | 0.6 | 24.5 | 37.0* | 45.3* | Fam108b ABPP HTS=65.0*
CCC/C(=N/NC(=O)c1cccc(Cl)c1)c1ccccc1 | 0.5 | 4.8 | -3.4 | 5.5 | -10.4 | -13.1 | x
Cc1ccc(C(=O)O)cc1N1C(=O)c2cccc3c([N+](=O)[O-])ccc(c23)C1=O | 17.0 | 10.7 | 27.0* | 1.3 | 5.5 | 31.7* | 22.9*
CC(=O)c1ccc(NC(=O)c2ccc3nc(-c4ccco4)c(-c4ccco4)nc3c2)cc1 | x | x | 40.3* | x | 38.9* | 4.9 | 28.9*
O=C(COC(=O)c1cc2ccccc2cc1O)NC1CCCCC1 | -3.1 | -0.2 | x | -0.8 | -7.5 | x | x
Cc1ccc(S(=O)(=O)Nc2csc(C)c2C(=O)O)cc1 | 4.4 | 2.1 | 47.4* | 6.0 | x | 1.7 | 2.1
Cc1ccc(S(=O)(=O)N(C)C)cc1NC(=O)c1cc(=O)c2ccccc2o1 | 3.1 | 0.5 | 21.0* | 2.7 | -3.0 | 2.3 | 32.9* | Fam108b ABPP HTS=0.0
CN(C)c1ccc(NC(=S)NC23CC4CC(CC(C4)C2)C3)cc1 | 5.4 | 11.9 | -3.4 | -2.6 | 9.8 | -2.2 | x
COc1ccc(Nc2nc(-c3ccccc3O)nc3ccccc23)cc1 | -5.4 | 13.6 | 25.4* | -4.0 | -32.7 | 16.9 | -19.7
COC(=O)C1CN(CCc2ccccc2)CCS(=O)(=O)N1Cc1ccc(C(F)(F)F)cc1 (configuration not stated) | -7.6 | -0.1 | x | x | x | x | x
CC(C)CNC(=O)OCc1cn(Cc2cc(F)cc(F)c2)nn1 | 4.5 | -1.2 | x | x | x | x | x
Cc1cccc(C)c1NC(=O)Cn1c(CN2CCCCC2)nc2ccccc2c1=O | 5.9 | -1.3 | 20.8* | 5.0 | -2.3 | -7.2 | 1.6
CC(C)c1nc(CNC(=O)C2CCC(=O)N(Cc3ccc(Cl)cc3)C2)no1 (configuration not stated) | 1.1 | 0.7 | 1.0 | 8.6 | -2.2 | 5.2 | x
Cc1ccc(NC(=O)OCCCN2C(=O)CCC23CCC(C)CC3)cc1C (configuration not stated) | -2.2 | -5.9 | x | x | x | x | x
Cc1ccc(C)c(NC(=O)CN2C(=O)CCSc3ccccc32)c1 | 6.0 | 3.2 | x | x | x | x | x
C#CCNC(=O)C[C@@H]1C(=O)N(Cc2ccc(OC)cc2)/C2=C/CCCCC[C@@]21C(=O)OCC | 10.8 | 1.9 | x | x | x | x | x
COCCNC(=O)c1cccc(OC2CCN(Cc3ccc(F)c(OC)c3)CC2)c1 | -2.0 | 0.9 | -3.5 | 2.4 | -0.2 | 2.0 | x
O=S(=O)(CC1NCc2cc(F)ccc21)NCc1ccc(F)cc1 (configuration not stated) | -6.3 | -3.6 | x | x | x | x | x
COc1cc(/C=N\NC(=O)C2COc3ccccc3O2)cc(OC)c1O (configuration not stated) | 6.3 | 6.4 | -1.0 | 2.3 | -3.4 | 0.6 | x
COc1ccc2nc(C)cc(SCC(=O)N/N=C/c3cccc4ccccc34)c2c1 | -2.5 | -5.6 | -9.4 | 1.3 | -8.4 | -7.3 | x
SMILES | ABHD4 inh | SIAE primary | Fam108B counter | TCR CD3 inh | HTRA1 inh | PME-1 inh | Fam108b confirm | others
N#C/C(C(=O)N1CCCCC1)=C1\Nc2ccccc2S1 | 11.1 | 2.4 | 11.5 | -6.0 | 2.2 | 1.2 | x
CCCCN1C(=O)C(CC(=O)NCCCCc2ccccc2)CC(C(=O)N(C)C)=C1C (configuration not stated) | -2.3 | -6.3 | x | -6.5 | 12.6 | x | x
O=[N+]([O-])c1cc(C2Nc3cccc4cccc(c34)N2)ccc1Cl | 12.4 | -15.0 | 1.1 | -4.5 | 19.3 | 17.7 | x
O=C(NCCO)Nc1ccc2nc(-c3ccco3)c(-c3ccco3)nc2c1 | x | x | 67.6* | x | x | 24.7 | 45.4* | Fam108b ABPP HTS=0.0
Cc1nc2scc(-c3ccc(Cl)cc3)c2c(=O)o1 | 0.7 | -0.6 | 46.0* | 2.0 | -7.0 | -7.5 | 78.7* | Fam108b ABPP HTS=80.0*
CC1CCCCN1S(=O)(=O)c1ccc(C(=O)Nc2ccccc2-c2nc3ccccc3[nH]2)cc1 (configuration not stated) | -10.1 | -101.4 | 32.0* | 8.7 | -24.4 | 27.7* | 71.8*
CC[C@@H](CCC(=O)N(c1ccccc1)c1ccccc1)c1ccc(C)cc1 | -13.0 | 2.9 | x | x | x | x | x
Cn1c2ccccc2c2cc(C=NNC(=O)c3cc(O)ccc3O)ccc21 | x | x | x | x | x | x | x | Fam108b ABPP HTS=85.0*
CCc1c(C(=O)Nc2ccc(OC)c(Cl)c2)[nH]c(C)c1C(C)=O | 2.8 | 7.3 | 19.0* | -1.4 | -2.5 | -4.2 | 39.5* | Fam108b ABPP HTS=0.0
COc1ccc(S[C@]2(C(=O)N3CCOCC3)CC(=O)N(C(=O)/C=C/c3ccccc3)[C@@H]2c2ccc(OC)cc2)cc1 | -3.2 | -0.9 | x | x | x | x | x
O=Nc1c2nc3ccccc3n(O)c-2c2ccccc12 | -55.9 | 1.7 | 23.7* | 5.0 | 2.9 | 10.7 | -24.7
Cc1ccc(O)c(C(=O)c2cc(C#N)c(=O)n(-c3c(C)n(C)n(-c4ccccc4)c3=O)c2)c1 | 0.7 | 6.6 | 3.1 | 0.8 | -1.7 | -3.2 | x
Cc1cc(NS(=O)(=O)c2ccc(Nc3nc(-c4ccc(O)cc4)cs3)cc2)no1 | 41.8* | -2.5 | 25.8* | 12.0 | -1.1 | 2.9 | -70.3
Cc1cc(NN=Cc2c(O)ccc3ccccc23)nc(-c2ccccc2O)n1 | x | x | x | x | x | x | x | Fam108b ABPP HTS=95.0*
CC1CCCCC1N(C(=O)c1cc(C2CC2)on1)C1CCCCC1 (configuration not stated) | 1.2 | -0.8 | x | x | x | x | x
CC(C)(C)c1nc2scc(-c3ccc(Br)cc3)c2c(=O)o1 | 0.6 | -0.9 | 26.5* | 2.2 | 1.3 | -6.4 | 29.3*
N=C1/C(=C\c2ccc(-c3cccc(C(=O)O)c3)o2)C(=O)N=C2SC=C(c3ccccc3)N12 | -0.9 | -24.2 | 23.6* | 7.2 | -42.9 | 2.5 | 3.4
O=[N+]([O-])c1cc(Cl)cc(/C=N/Nc2nc3ccccc3s2)c1O | 8.3 | 4.3 | 32.7* | -0.8 | 26.2 | 20.2 | 8.8
